Experimental data gathered from unrelated publications.
Protocols differ between the studies behind these lines.
ADORA2B: Adenosine receptor A2b (ADORA2B, Homo sapiens, UniProt P29275)
PKN3: Serine/threonine-protein kinase N3 (PKN3, Homo sapiens, UniProt Q6P5Z2)
CFTR: Cystic fibrosis transmembrane conductance regulator (CFTR, Homo sapiens, UniProt P13569)

COc1cc(NC(C)=O)c(Cl)cc1C(=O)Nc1nccs1  inhibition (ADORA2B; cell-free assay; 10 µM): -34.6%
CCN(CC)c1ccc(C2Nc3ccc(C(=O)c4ccccc4)cc3NC3=C2C(=O)CC(C)(C)C3)cc1 (stereo not drawn)  inhibition (Beta-3 adrenergic receptor (ADRB3, Homo sapiens, UniProt P13945); ligand displacement, radioligand; 10 µM): 0%
Cn1cncc1C1=CN(c2ncnc3[nH]cnc23)CCS1  inhibition (PKN3; enzyme activity, inhibitor, radiometric; 2 µM): 80.4%
CC(=NNC(=O)CNc1ccc2ccccc2c1)c1cc(Br)c(O)c(Br)c1  inhibition (CFTR; ion current, inhibitor; 50 µM): 100%
Cn1cnc(Br)c1C1=CN(c2ncnc3[nH]cnc23)CCS1  inhibition (PKN3; enzyme activity, inhibitor, radiometric; 2 µM): 88.3%
O=C(CNc1cccc2ccccc12)NN=Cc1cc(Br)c(O)c(Br)c1  inhibition (CFTR; ion current, inhibitor; 50 µM): 87%
CCCC(C)N1CCCn2c1nc1c2c(=O)n(C)c(=O)n1C (stereo not drawn)  inhibition (ADORA2B; ligand displacement, radioligand; 10 µM, cell membranes): 0%
CC(/C=C/C(=O)NO)=C\[C@@H](C)C(=O)c1ccc(N(C)C)cc1  inhibition (Histone deacetylase 11 (HDAC11, Homo sapiens, UniProt Q96DB2); enzyme activity, inhibitor, fluorescence; 20 µM): < 50%
COCCOc1ccc(N2CCN(CCn3ncc4c3nc(N)n3nc(-c5ccco5)nc43)CC2)cc1  inhibition (ADORA2B; ligand displacement, radioligand; 10 µM, cell membranes): 25%
O=C(CNc1ccc(Cl)cc1)NN=Cc1cc(Br)c(O)c(Br)c1  inhibition (CFTR; ion current, inhibitor; 50 µM): 95%
CCCCCC(C)N1CCCn2c1nc1c2c(=O)n(C)c(=O)n1C (stereo not drawn)  inhibition (ADORA2B; ligand displacement, radioligand; 10 µM, cell membranes): -3%
Oc1ncnc2[nH]ncc12  inhibition (Xanthine dehydrogenase/oxidase (XDH, Homo sapiens, UniProt P47989); enzyme activity, inhibitor, absorbance; 500 µM): 100%
CC(Nc1ccc2ccccc2c1)C(=O)NN=Cc1cc(Br)c(O)c(Br)c1O (stereo not drawn)  inhibition (CFTR; ion current, inhibitor; 50 µM): 91%
CCCCCN1CCCn2c1nc1c2c(=O)n(C)c(=O)n1C  inhibition (ADORA2B; ligand displacement, radioligand; 10 µM, cell membranes): -3%
O=C(c1ccc(Cl)cc1)N(Cc1ccccc1)C1CCCCC1  inhibition (Prostaglandin E2 receptor EP2 subtype (PTGER2, Homo sapiens, UniProt P43116); cell-free assay; 10 µM): 14.3%
CC(C)CC(C)N1CCCn2c1nc1c2c(=O)n(C)c(=O)n1C (stereo not drawn)  inhibition (ADORA2B; ligand displacement, radioligand; 10 µM, cell membranes): 1%
CCN(c1cc(C#CCN2CCOCC2)cc(C(=O)NCc2c(C)cc(C)[nH]c2=O)c1C)[C@H]1CC[C@H](N(C)CCOC)CC1  inhibition (Histone-lysine N-methyltransferase NSD2 (NSD2, Homo sapiens, UniProt O96028); enzyme activity, inhibitor; 1 µM): 26%
CCCCN1CCCn2c1nc1c2c(=O)n(C)c(=O)n1C  inhibition (ADORA2B; ligand displacement, radioligand; 10 µM, cell membranes): 3%
Oc1cccc(Nc2nc(-c3ccc(F)cc3F)cs2)c1  inhibition (ADORA2B; cell-free assay; 10 µM): -11.9%
CN(C)C1CCN(CC#Cc2nn(C3CCCC3)c3nc(NCc4ccccc4)ncc23)C1 (stereo not drawn)  inhibition (RAF proto-oncogene serine/threonine-protein kinase (RAF1, Homo sapiens, UniProt P04049, Y340D/Y341D); enzyme activity, inhibitor, FRET; 0.1 µM): -5%
CC(C)CN1CCCn2c1nc1c2c(=O)n(C)c(=O)n1C  inhibition (ADORA2B; ligand displacement, radioligand; 10 µM, cell membranes): 5%
CC(C)OC(=O)NC(C)(C)c1csc(-c2ccc(F)cc2)n1  inhibition (N-terminal Xaa-Pro-Lys N-methyltransferase 1 (Homo sapiens, UniProt Q9BV86); enzyme activity, inhibitor, fluorescence; 100 µM): < 50%
CC(C)N1CCCn2c1nc1c2c(=O)n(C)c(=O)n1C  inhibition (ADORA2B; ligand displacement, radioligand; 10 µM, cell membranes): -4%
CC(=NNC(=O)CNc1ccc2ccccc2c1)c1cc(Br)c(O)c(Br)c1O  inhibition (CFTR; ion current, inhibitor; 50 µM): 81%
